SMILES strings stand for the structures.

Here are results for 14 compounds from ChEMBL document CHEMBL1177722, “Computer-aided identification of Trypanosoma brucei uridine diphosphate galactose 4'-epimerase inhibitors: toward the development of novel therapies for African sleeping sickness” (J Med Chem, 2010).

One assay deals with T1, UDP-galactose 4-epimerase (Trypanosoma brucei, UniProt Q8T8E9).
T1 sequence (Q8T8E9 whole entry): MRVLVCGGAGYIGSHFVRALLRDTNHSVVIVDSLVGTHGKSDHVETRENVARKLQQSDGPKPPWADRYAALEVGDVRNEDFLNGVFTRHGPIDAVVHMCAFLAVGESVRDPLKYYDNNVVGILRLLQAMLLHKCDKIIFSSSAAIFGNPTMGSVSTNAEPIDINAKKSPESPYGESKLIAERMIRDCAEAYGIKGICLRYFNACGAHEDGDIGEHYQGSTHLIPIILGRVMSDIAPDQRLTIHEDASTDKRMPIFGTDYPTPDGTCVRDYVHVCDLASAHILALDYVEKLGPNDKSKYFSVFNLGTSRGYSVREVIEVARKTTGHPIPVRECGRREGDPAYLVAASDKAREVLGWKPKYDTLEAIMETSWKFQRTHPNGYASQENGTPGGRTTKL
Description: Inhibition of hexahistidine-tagged Trypanosoma brucei UDP-galactose-4'epimerase expressed in Escherichia coli.
Conditions: not given
Summed up:
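Recombinant enzyme reacted with 100 μM UDP-Gal and 100 μM β-NAD+ (5 μg/mL enzyme, 1 mM Tris pH 7.6, 1% DMSO), with or without inhibitor (0.03-100 μM), at 37 °C for 30 min. Quenched with NaOH. UDP-Gal to UDP-Glc conversion followed by HPAEC, detection at 260 nm. IC50 from a four-parameter fit over three independent experiments.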
Take `COC1C(OC(=O)c2ccc(C)[nH]2)C(O)C(Oc2ccc3c(O)c(NC(=O)c4ccc(O)c(CC=C(C)C)c4)c(=O)oc3c2Cl)OC1(C)C` (centres undefined): the IC50 was 5 µM.

For `O=C(O)c1ccccc1-c1ccccc1C(=O)Nc1ccc2c(c1)Cc1cc(NC(=O)c3ccccc3-c3ccccc3C(=O)O)ccc1-2`, 0.9 µM corresponded to half-maximal inhibition (IC50).

`O=C(O)c1ccccc1-c1ccccc1C(=O)Nc1ccc2c(c1)C(O)c1ccccc1-2` (centres undefined): the IC50 was 6.8 µM.

Regarding `O=C(O)c1cc(Cl)ccc1-c1ccc(Cl)cc1C(=O)NC1=CC2=C(CC1)c1c(Cl)cc(Cl)cc1C2`, the half-maximal inhibitory concentration (IC50) amounted to 1.8 µM. This IC50 is about 3.8-fold lower than that of the compound before.

On to `O=C(O)c1ccccc1-c1ccccc1C(=O)Nc1ccc2c(c1)nc(O)c1ccccc12`, for which the IC50 was determined as 3.6 µM.

Take `CCn1c2ccccc2c2cc(NC(=O)c3ccccc3-c3ccccc3C(=O)O)ccc21`: the 50% inhibitory concentration (IC50) was 5.6 µM.

`O=C(O)c1ccccc1-c1ccccc1C(=O)Nc1ccc2c(c1)Cc1ccccc1-2`: the midpoint of inhibition, the IC50, lay at 4.6 µM. The IC50 values of the last two compounds are within 1.5-fold of each other.

The compound `O=C(O)c1ccccc1-c1ccccc1C(=O)Nc1ccc2c(c1)C(=O)c1ccccc1-2` came in with an IC50 of 2.8 µM.

Consider `O=C(O)c1ccccc1-c1ccccc1C(=O)Nc1ccc2c(c1)oc(=O)c1ccccc12`, for which half-maximal inhibition (IC50) required 3.2 µM.

Turning to `O=C(O)c1ccccc1-c1ccccc1C(=O)Nc1ccc2c(c1)-c1ccccc1C2`, 4.2 µM corresponded to half-maximal inhibition (IC50).

In turn, `O=C(O)c1ccccc1-c1ccccc1C(=O)Nc1cccc2c1-c1ccccc1C2` displayed an IC50 of 8 µM. Against the preceding compound, the IC50 is about 1.9-fold higher.

`O=C(O)c1ccccc1-c1ccccc1C(=O)Nc1ccc2c(c1)Cc1cc(F)ccc1-2`: the IC50 was found to be 3.8 µM.

Regarding `O=C(O)c1ccccc1-c1ccccc1C(=O)Nc1cc2c3ccccc3ccc2c2ccccc12`, the IC50 is 2.6 µM.

`O=C(O)c1cc(Cl)ccc1-c1ccc(Cl)cc1C(=O)Nc1ccc2c(c1)Cc1ccccc1-2` registered an IC50 of 3.3 µM.

Another assay relates to Trypanosoma brucei. The assay is described as follows: Antitrypanosomal activity against Trypanosoma brucei after 3 days by alamar blue assay. Format: functional, organism-based. Particulars: 72 h. The procedure, abridged: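 Cultured T. brucei seeded at 1 × 10^4 cells/ml in 384-well format, incubated with or without inhibitor (100 μM to 30 nM) for three days; viable cells then counted by Alamar Blue read-out; EC50 derived from the dose series.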
`COC1C(OC(=O)c2ccc(C)[nH]2)C(O)C(Oc2ccc3c(O)c(NC(=O)c4ccc(O)c(CC=C(C)C)c4)c(=O)oc3c2Cl)OC1(C)C` (centres undefined): the midpoint of the response, the EC50, lay at 4.4 µM.

On to `O=C(O)c1ccccc1-c1ccccc1C(=O)Nc1ccc2c(c1)Cc1cc(NC(=O)c3ccccc3-c3ccccc3C(=O)O)ccc1-2`, for which the concentration for a half-maximal effect (EC50) was > 50 µM.

With `O=C(O)c1ccccc1-c1ccccc1C(=O)Nc1ccc2c(c1)C(O)c1ccccc1-2` (centres undefined), the EC50 is > 50 µM.

In the case of `O=C(O)c1cc(Cl)ccc1-c1ccc(Cl)cc1C(=O)NC1=CC2=C(CC1)c1c(Cl)cc(Cl)cc1C2`, the EC50 is > 50 µM.

As to `O=C(O)c1ccccc1-c1ccccc1C(=O)Nc1ccc2c(c1)nc(O)c1ccccc12`, the concentration for a half-maximal effect (EC50) is > 50 µM.

Consider `CCn1c2ccccc2c2cc(NC(=O)c3ccccc3-c3ccccc3C(=O)O)ccc21`, for which the EC50 was > 50 µM.

For the compound `O=C(O)c1ccccc1-c1ccccc1C(=O)Nc1ccc2c(c1)Cc1ccccc1-2`, the half-maximal effective concentration (EC50) was > 50 µM.

For `O=C(O)c1ccccc1-c1ccccc1C(=O)Nc1ccc2c(c1)C(=O)c1ccccc1-2`, the 50% effective concentration (EC50) is > 50 µM.

Regarding `O=C(O)c1ccccc1-c1ccccc1C(=O)Nc1ccc2c(c1)-c1ccccc1C2`, the EC50 was > 50 µM.

As to `O=C(O)c1ccccc1-c1ccccc1C(=O)Nc1cccc2c1-c1ccccc1C2`, the half-maximal effective concentration (EC50) was > 50 µM.

Consider `O=C(O)c1ccccc1-c1ccccc1C(=O)Nc1ccc2c(c1)Cc1cc(F)ccc1-2`, for which the EC50 was > 50 µM.

The subject of another assay is MRC5. Description: Cytotoxicity against human MRC5 cells after 3 days by alamar blue assay. Format: cell-based. The conditions noted are these: MRC5, 72 h. The procedure, abridged:
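Cultured human MRC5 cells at 1 × 10^4 cells/ml in 384-well format, incubated with or without inhibitor over 100 μM to 30 nM for three days. Viable cell number then counted by Alamar blue.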
For the compound `COC1C(OC(=O)c2ccc(C)[nH]2)C(O)C(Oc2ccc3c(O)c(NC(=O)c4ccc(O)c(CC=C(C)C)c4)c(=O)oc3c2Cl)OC1(C)C` (centres undefined), the concentration for a half-maximal effect (EC50) was > 50 µM.

`O=C(O)c1ccccc1-c1ccccc1C(=O)Nc1ccc2c(c1)Cc1cc(NC(=O)c3ccccc3-c3ccccc3C(=O)O)ccc1-2`: the EC50 is > 50 µM.

As for `O=C(O)c1ccccc1-c1ccccc1C(=O)Nc1ccc2c(c1)C(O)c1ccccc1-2` (centres undefined), the EC50 was > 50 µM.

`O=C(O)c1cc(Cl)ccc1-c1ccc(Cl)cc1C(=O)NC1=CC2=C(CC1)c1c(Cl)cc(Cl)cc1C2` came in with an EC50 of 35.2 µM. This lies in the double-digit micromolar range.

With `O=C(O)c1ccccc1-c1ccccc1C(=O)Nc1ccc2c(c1)nc(O)c1ccccc12`, the EC50 was > 50 µM.

For `CCn1c2ccccc2c2cc(NC(=O)c3ccccc3-c3ccccc3C(=O)O)ccc21`, the EC50 is > 50 µM.

As to `O=C(O)c1ccccc1-c1ccccc1C(=O)Nc1ccc2c(c1)Cc1ccccc1-2`, the EC50 is > 50 µM.

As to `O=C(O)c1ccccc1-c1ccccc1C(=O)Nc1ccc2c(c1)C(=O)c1ccccc1-2`, the EC50 was > 50 µM.

With `O=C(O)c1ccccc1-c1ccccc1C(=O)Nc1ccc2c(c1)oc(=O)c1ccccc12`, the EC50 was > 50 µM.

On to `O=C(O)c1ccccc1-c1ccccc1C(=O)Nc1ccc2c(c1)-c1ccccc1C2`, for which the EC50 was > 50 µM.

Regarding `O=C(O)c1ccccc1-c1ccccc1C(=O)Nc1cccc2c1-c1ccccc1C2`, the EC50 was > 50 µM.

Regarding `O=C(O)c1ccccc1-c1ccccc1C(=O)Nc1ccc2c(c1)Cc1cc(F)ccc1-2`, the concentration for a half-maximal effect (EC50) is > 50 µM.

Turning to `O=C(O)c1ccccc1-c1ccccc1C(=O)Nc1cc2c3ccccc3ccc2c2ccccc12`, the EC50 was > 50 µM.

For the compound `O=C(O)c1cc(Cl)ccc1-c1ccc(Cl)cc1C(=O)Nc1ccc2c(c1)Cc1ccccc1-2`, the EC50 is > 50 µM.
